Activity calls are given as the source filed them. The rule behind the calls is not given here.
How the values were obtained:
Rodentolepis nana [1] = test: Cestodicidal activity against Hymenolepis nana infected in rat assessed as reduction in 98 to 100% of worm load at 250 mg/kg, po after 3 days; assay type: functional, organism-based; set-up: dose 250 mg/kg
Summary of the method: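 Newly weaned male Freiburg-strain rats (25-30 g) infected orally with 200 viable H. nana ova; faecal ova-positive animals treated on day 15 after overnight fast. Single oral dose, starting at 250 mg/kg, then 100, 50, 13, 7.5 mg/kg; three treated, three untreated controls per group. Sacrificed day 3 post-treatment after fasting; small intestine worms collected and scored. Minimum effective dose: lowest giving score ≤10% of control.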

Rodentolepis nana [2] = test: Cestodicidal activity against Hymenolepis nana infected in po dosed rat assessed as […] after 3 days; assay type: functional; conditions: 72 h, read-out: MED
[3] = Cestodicidal activity against Hymenolepis diminuta infected in rat assessed as reduction in worm load at 10 mg/kg, po relative to control; assay type: functional; set-up: scale not given: the % may be the effect or the level left
Summary of the method: (§1)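 Single oral 10 mg/kg dose, with worm-load reduction as the read-out. H. diminuta was tested in rats; Taenia sp. was tested in naturally infected dogs.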

Taenia = test: Cestodicidal activity against Taenia species infected in dog assessed as reduction in worm load at 10 mg/kg, po relative to control; assay type: functional; set-up: scale not given: the % may be the effect or the level left; summary of the method: as §1
Rattus norvegicus [4] = test: Toxicity in rat at 5 g/kg, po; assay type: organism-based; conditions: in vivo, 5000 mg/kg
Rattus norvegicus [5] = test: Toxicity in rat at 5 g/kg, ip; assay type: organism-based; conditions: in vivo, 5000 mg/kg
Rattus norvegicus [6] = test: Toxicity in rat at 5 g/kg, po assessed as mortality; assay type: organism-based; conditions: in vivo, 5000 mg/kg
Rattus norvegicus [7] = test: Toxicity in rat at 5 g/kg, ip assessed as mortality; assay type: organism-based; conditions: in vivo, 5000 mg/kg
Rattus norvegicus [8] = test: Toxicity in rat infected with Hymenolepis nana at 1 g/kg; assay type: organism-based; conditions: in vivo, 1000 mg/kg
Summary of the method: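 Young rats infected with H. nana received 1 g/kg, and tolerance was assessed.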

Mastomys natalensis [9] = test: Toxicity in po dosed natal multimammate mouse; assay type: organism-based; conditions: in vivo
Summary of the method: (§2)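 Acute toxicity study in Mastomys natalensis and dogs, with the compound given orally or intraperitoneally.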

Mastomys natalensis [10] = test: Toxicity in ip dosed natal multimammate mouse; assay type: organism-based; conditions: in vivo; summary of the method: as §2
Canis familiaris [11] = test: Toxicity in po dosed dog; assay type: organism-based, Canis lupus familiaris; conditions: in vivo; summary of the method: as §2
Canis familiaris [12] = test: Toxicity in ip dosed dog; assay type: organism-based, Canis lupus familiaris; conditions: in vivo; summary of the method: as §2

SMILES	Activity (Rodentolepis nana [1])	also measured
O=c1c2cc(Br)c3ccccc3c2oc(=S)n1-c1ccccc1[N+](=O)[O-]	inactive	–
O=C(Nc1ccc(N=C=S)cc1Cl)c1ccc2ccccc2c1O	–	minimal effective dose (Rodentolepis nana [2]): 7.5 mg/kg; Activity [3]: 100%; Activity (Taenia): 100%; Activity (Rattus norvegicus [4]): Non-toxic; Activity (Rattus norvegicus [5]): Non-toxic; Activity (Rattus norvegicus [6]): Non-toxic; Activity (Rattus norvegicus [7]): Non-toxic; Activity (Rattus norvegicus [8]): Non-toxic; Activity (Mastomys natalensis [9]): Non-toxic; Activity (Mastomys natalensis [10]): Non-toxic; Activity (Canis familiaris [11]): Non-toxic; Activity (Canis familiaris [12]): Non-toxic
O=C(Nc1ccc(Cl)cc1Cl)c1ccc2ccccc2c1O	inactive	–
Nc1ccc(NC(=O)c2cc(Br)c3ccccc3c2O)c(Cl)c1	inactive	–
O=c1oc2c(cc(Br)c3ccccc32)c(=O)n1-c1ccc([N+](=O)[O-])cc1Cl	inactive	–
O=c1c2ccc3ccccc3c2oc(=S)n1-c1ccc(Cl)c([N+](=O)[O-])c1	inactive	–
O=C(Nc1ccc(Cl)c(N=C=S)c1)c1cc(Br)c2ccccc2c1O	–	minimal effective dose (Rodentolepis nana [2]): 100 mg/kg
O=c1c2ccc3ccccc3c2oc(=S)n1-c1ccc(Cl)cc1[N+](=O)[O-]	inactive	–
O=c1c2cc(Br)c3ccccc3c2oc(=S)n1-c1ccc([N+](=O)[O-])cc1	inactive	–
O=C(Nc1ccc([N+](=O)[O-])cc1)c1cc(Br)c2ccccc2c1O	–	minimal effective dose (Rodentolepis nana [2]): 100 mg/kg
CC1CCCN(c2ccc(NC(=O)c3ccc4ccccc4c3O)cc2[N+](=O)[O-])C1 (stereo not given)	inactive	–
O=C(Nc1ccc(N2CCCCC2)c([N+](=O)[O-])c1)c1ccc2ccccc2c1O	inactive	–
Nc1ccccc1NC(=O)c1ccc2ccccc2c1O	inactive	–
Nc1cc(NC(=O)c2ccc3ccccc3c2O)ccc1Cl	inactive	–
O=c1c2ccc3ccccc3c2oc(=S)n1-c1ccc([N+](=O)[O-])cc1	inactive	–
O=c1oc2c(ccc3ccccc32)c(=O)n1-c1ccc([N+](=O)[O-])cc1	inactive	–
O=c1c2cc(Br)c3ccccc3c2oc(=S)n1-c1ccc(Cl)cc1[N+](=O)[O-]	inactive	–
CN1CCN(c2ccc(NC(=O)c3ccc4ccccc4c3O)cc2[N+](=O)[O-])CC1	inactive	–
O=c1oc2c(ccc3ccccc32)c(=O)n1-c1ccccc1[N+](=O)[O-]	inactive	–
O=c1oc2c(ccc3ccccc32)c(=O)n1-c1ccc(Cl)c([N+](=O)[O-])c1	inactive	–
O=c1oc2c(cc(Br)c3ccccc32)c(=O)n1-c1ccc(Cl)cc1Cl	inactive	–
O=C(Nc1ccc([N+](=O)[O-])cc1Cl)c1cc(Cl)ccc1O [NICLOSAMIDE]	–	minimal effective dose (Rodentolepis nana [2]): 50 mg/kg
O=C(Nc1ccc([N+](=O)[O-])cc1)c1ccc2ccccc2c1O	inactive	–
O=C(Nc1ccc(N=C=S)cc1Cl)c1cc(Br)c2ccccc2c1O	–	minimal effective dose (Rodentolepis nana [2]): 250 mg/kg
O=c1c2ccc3ccccc3c2oc(=S)n1-c1ccc([N+](=O)[O-])cc1Cl	inactive	–

SMILES	Activity (Rodentolepis nana [1])	also measured
Nc1cc(Cl)ccc1NC(=O)c1ccc2ccccc2c1O	inactive	–
O=C(Nc1ccccc1[N+](=O)[O-])c1ccc2ccccc2c1O	inactive	–
O=c1c2ccc3ccccc3c2oc(=S)n1-c1ccc(Cl)cc1Cl	inactive	–
O=C(Nc1ccc(Cl)cc1[N+](=O)[O-])c1cc(Br)c2ccccc2c1O	–	minimal effective dose (Rodentolepis nana [2]): 250 mg/kg
O=C(Nc1ccc(N2CCCC2)c([N+](=O)[O-])c1)c1ccc2ccccc2c1O	inactive	–
O=C(Nc1ccccc1[N+](=O)[O-])c1ccc2c(Br)cccc2c1O	–	minimal effective dose (Rodentolepis nana [2]): 250 mg/kg
O=c1oc2c(ccc3ccccc32)c(=O)n1-c1ccc(Cl)cc1Cl	inactive	–
O=c1c2ccc3ccccc3c2oc(=S)n1-c1ccccc1[N+](=O)[O-]	inactive	–
O=C(Nc1ccc(Cl)c([N+](=O)[O-])c1)c1ccc2ccccc2c1O	inactive	–
Nc1ccccc1NC(=O)c1cc(Br)c2ccccc2c1O	inactive	–
CC1CCN(c2ccc(NC(=O)c3ccc4ccccc4c3O)cc2[N+](=O)[O-])CC1	inactive	–
O=C(Nc1ccc([N+](=O)[O-])cc1Cl)c1ccc2ccccc2c1O	inactive	–
Nc1ccc(NC(=O)c2ccc3ccccc3c2O)cc1	inactive	–
O=C(Nc1ccc(N=C=S)cc1)c1ccc2ccccc2c1O	–	minimal effective dose (Rodentolepis nana [2]): 100 mg/kg
O=C(Nc1ccc(Cl)cc1[N+](=O)[O-])c1ccc2ccccc2c1O	inactive	–
O=C(Nc1ccc(N2CCOCC2)c([N+](=O)[O-])c1)c1ccc2ccccc2c1O	inactive	–
O=c1oc2c(ccc3ccccc32)c(=O)n1-c1ccc([N+](=O)[O-])cc1Cl	inactive	–
O=C(Nc1ccc([N+](=O)[O-])cc1Cl)c1cc(Br)c2ccccc2c1O	–	minimal effective dose (Rodentolepis nana [2]): 13 mg/kg
O=c1oc2c(cc(Br)c3ccccc32)c(=O)n1-c1ccc(Cl)cc1[N+](=O)[O-]	inactive	–
O=c1c2cc(Br)c3ccccc3c2oc(=S)n1-c1ccc([N+](=O)[O-])cc1Cl	inactive	–
O=C(Nc1ccc(N2CCN(c3ccccc3)CC2)c([N+](=O)[O-])c1)c1ccc2ccccc2c1O	inactive	–
Nc1ccc(NC(=O)c2ccc3ccccc3c2O)c(Cl)c1	inactive	–
Nc1ccc(NC(=O)c2cc(Br)c3ccccc3c2O)cc1	inactive	–
O=C(Nc1ccc(Cl)cc1Cl)c1cc(Br)c2ccccc2c1O	–	minimal effective dose (Rodentolepis nana [2]): 50 mg/kg

Reference: ChEMBL document CHEMBL3243966, “Synthesis of substituted 1-hydroxy-2-naphthanilides as potential cestodicidal agents” (J Med Chem, 1978)
